Where a SMILES comes first, the peptide text is derived from it. The star is where a group is joined. Palmitoyl = CCCCCCCCCCCCCCCC(=O)*
Key:
GPR31 [1] = target: T1, GPR31 (Homo sapiens, UniProt O00270); experiment: Cre-luciferase activation assay in GPR31-transfected CHO cells; format: cell-based; conditions: 6 hours
Outline: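 CHO cells cotransfected by lipofection with Cre-luciferase and GPR31 plasmids, 8 μg each. Cells plated and treated 6 h with 10 μM forskolin with or without 300 nmol/L 12(S)-HETE. Cells then lysed and luciferase activity read as relative light units.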
Target sequence in this assay (O00270 whole entry, species assumed): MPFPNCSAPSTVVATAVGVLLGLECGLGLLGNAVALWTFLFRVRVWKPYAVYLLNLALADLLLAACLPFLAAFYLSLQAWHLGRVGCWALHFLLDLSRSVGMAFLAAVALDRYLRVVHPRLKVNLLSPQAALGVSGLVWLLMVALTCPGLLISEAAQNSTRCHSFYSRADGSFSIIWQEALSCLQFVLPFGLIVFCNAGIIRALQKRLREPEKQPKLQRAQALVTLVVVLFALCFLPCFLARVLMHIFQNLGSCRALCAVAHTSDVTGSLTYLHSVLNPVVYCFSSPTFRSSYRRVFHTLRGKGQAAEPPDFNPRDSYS

GPR31 [2] = target: T1, GPR31; experiment: 12; format: cell-based; conditions: 100 nmol/L 12(S)-HETE, human platelets, signal at 15 to 120 minutes
Outline: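 Gel-purified human platelets pretreated with test compound at graded levels, then activated with 12(S)-HETE. Lysis on ice for 10 min in Tris-HCl pH 7.5 buffer with NP-40, DTT and protease inhibitors, then cleared at 14 000 g. Rap1-GTP pulled down with RalGDS-RBD agarose, 60 min at 4 °C. Detected by 15% SDS-PAGE and anti-Rap1 immunoblot; lysate aliquots used for total Rap1. IC50 from dose response.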
Target sequence in this assay (O00270 whole entry): as the sequence (O00270 whole entry, species assumed) above

p38 MAPK phosphorylation = experiment: Immunoblot of 12; format: cell-based, human
Outline: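 Gel-purified human platelets incubated in an aggregometer at 37 °C with 12(S)-HETE, with or without 1 or 3 μM test compound, for various times. Solubilised in SDS-PAGE sample buffer and run on 10% SDS-PAGE at equal protein. Immunoblotted for phospho-p38 (Thr180/Tyr182).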

human platelets [3] = experiment: Platelet aggregation by 12; format: cell-based; conditions: 5, 10 and 20 μmol/L 12(S)-HETE, human PRP
GPR31 [4] = target: T1, GPR31; experiment: 12; format: cell-based; conditions: 10 and 20 μM 12(S)-HETE, fura-2-labeled GPR31/CHO cells
Outline: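 Human GPR31 transiently transfected into CHO cells. Cells labelled with fura-2 and challenged with 12(S)-HETE; Ca2+ flux followed over time.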
Target sequence in this assay (O00270 whole entry, species assumed): as above

human platelets [5] = experiment: 12; format: cell-based; conditions: 10 μM 12(S)-HETE, fura-2-labeled human platelets
Outline: (§1)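 Gel-purified platelets loaded with 2.5 μM fura-2/AM, 30 min at 37 °C. Emission recorded at 510 nm with dual excitation at 340/380 nm. For line 6, platelets preincubated with test compound or vehicle before AYPGKF.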

platelet-rich plasma = experiment: Thrombin-induced clot retraction in PRP; format: cell-based, human; conditions: 10 or 30 μM inhibitor, 3 nmol/L thrombin, RT, 15 minutes to 4 hours
Outline: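 Citrated platelet-rich plasma adjusted to […] and diluted in PBS with red blood cells in glass tubes. CaCl2 added to a final 0.5 mmol/L. Pretreated with 10 or 30 μM test compound, P2Y12 inhibitor or vehicle. Clotting started with 3 or 10 nmol/L thrombin at room temperature. Clots photographed at 0, 5, 10, 15 and 30 min and at 1, 2 and 4 h.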

Rap1 [6] = experiment: Thrombin-induced Rap1 activation in human platelets; format: cell-based; conditions: GPR310 3 μM, AZD1283 10 μM or dual; 3 nmol/L thrombin, 15 min, gel-purified platelets
RASA3 = experiment: Thrombin-induced RASA3 membrane localization in human platelets; format: cell-based; conditions: GPR310 1 μM, AZD1283 10 μM, dual, or LY294002 10 μM, 3 nmol/L thrombin
IL-8 receptor CXCR1/2 = experiment: Calcium flux in human neutrophils, IL-8; format: cell-based; conditions: GPR310 6 μM, 50 nmol/L IL-8
CXCR4 = CXCR4 (Homo sapiens, UniProt P61073); experiment: Calcium flux in human neutrophils, SDF1α; format: cell-based; conditions: GPR310 6 μM, 100 nmol/L SDF1α
ADP receptors = experiment: Calcium flux, ADP; format: cell-based, human; conditions: GPR310 6 μM; 20 μM ADP
PAR1 [7] = target: T2, PAR1 (Homo sapiens, UniProt P25116); experiment: Calcium flux in HEK293 recombinant system, SFLLRN; format: cell-based; conditions: GPR310 6 μM, 100 μM SFLLRN
T2 sequence (P25116 22-425): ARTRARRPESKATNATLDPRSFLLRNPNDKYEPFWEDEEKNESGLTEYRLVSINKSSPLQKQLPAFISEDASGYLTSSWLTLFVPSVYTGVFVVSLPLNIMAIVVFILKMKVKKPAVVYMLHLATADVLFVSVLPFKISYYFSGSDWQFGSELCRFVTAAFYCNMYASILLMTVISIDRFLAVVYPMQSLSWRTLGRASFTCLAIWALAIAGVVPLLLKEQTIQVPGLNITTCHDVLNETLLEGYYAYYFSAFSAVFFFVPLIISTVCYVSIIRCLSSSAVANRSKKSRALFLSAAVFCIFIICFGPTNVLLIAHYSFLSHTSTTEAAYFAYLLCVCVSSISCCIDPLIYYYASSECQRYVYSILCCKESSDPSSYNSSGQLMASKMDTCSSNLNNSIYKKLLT

PAR2 = target: T3, PAR2 (Homo sapiens, UniProt P55085); experiment: Calcium flux, recombinant PAR2, SLIGRL; format: cell-based; conditions: GPR310 6 μM; 100 μM SLIGRL
T3 sequence (P55085 26-397): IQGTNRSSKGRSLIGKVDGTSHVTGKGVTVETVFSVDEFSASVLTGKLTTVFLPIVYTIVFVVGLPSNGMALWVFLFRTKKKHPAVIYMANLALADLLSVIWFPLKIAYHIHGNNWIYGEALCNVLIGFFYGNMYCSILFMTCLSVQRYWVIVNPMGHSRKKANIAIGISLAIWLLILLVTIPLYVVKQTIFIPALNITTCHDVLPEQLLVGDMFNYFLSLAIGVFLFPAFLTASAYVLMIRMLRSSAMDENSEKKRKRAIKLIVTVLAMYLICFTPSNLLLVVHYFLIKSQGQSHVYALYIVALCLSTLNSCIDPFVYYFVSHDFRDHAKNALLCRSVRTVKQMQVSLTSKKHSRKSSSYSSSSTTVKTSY

PAR1 [8] = experiment: PAR1; format: cell-based, human
human platelets [9] = experiment: Collagen-mediated human platelet aggregation; format: cell-based; conditions: 10 μg/mL collagen; 3 μmol/L GPR310 or 30 μmol/L ML355; P<0.001
mouse platelets [10] = experiment: AYPGKF-induced aggregation and ATP release in mouse PRP; format: cell-based; conditions: 30 μM GPR310 spiked, 100 μM AYPGKF
Outline: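 Mouse platelet-rich plasma spiked with test compound, then stimulated with 100 μM AYPGKF. Run at 37 °C with stirring at 900 rpm in a lumi-aggregometer. Aggregation and dense-granule ATP release recorded together; ATP detected with luciferin/luciferase reagent and calibrated against an ATP standard.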

mouse platelets [11] = experiment: Ex vivo platelet aggregation after sc dosing; format: in vivo; conditions: mice, 10 mg/kg sc, 4 h; AYPGKF 100 μmol/L or thrombin 10 nmol/L
Tail bleeding time = format: in vivo, mouse; conditions: mice, 4 hours after 5 and 10 mg/kg sc, n=10
Outline: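 Mice anaesthetised 4 h after subcutaneous test compound or vehicle and kept on a 37 °C homeothermic blanket. Tail transected 5 mm from the tip and immersed at once in 37 °C saline. Time to cessation recorded; cessation counted only once bleeding had stopped for 1 min.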

[12] = Pharmacokinetics of sc injected pepducin in mouse plasma; format: in vivo; conditions: CD-1, mouse, 10 mg/kg
Outline: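 CD-1 mice given 10 mg/kg test compound subcutaneously in 10% DMSO. Vena cava blood drawn into heparin at 5, 15 and 30 min and 1, 4, 5, 14 and 24 h. Pepducin extracted from plasma and quantified by LC-MS to obtain peak level and terminal elimination.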

PAR4 [13] = experiment: AYPGKF-mediated calcium flux in human platelets; format: cell-based; conditions: 3 μM GPR310, 160 μM AYPGKF, fura-2-labeled human platelets
Outline: as §1

pAKT, pERK = experiment: Immunoblot of thrombin-induced Akt and ERK phosphorylation in human platelets; format: cell-based; conditions: 1 μM GPR310, 3 nmol/L thrombin, 15 min
Outline: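 Gel-purified human platelets pretreated with or without 1 μM test compound, then stimulated with 3 nmol/L thrombin for 15 min. Equal protein resolved on 10% SDS-PAGE and immunoblotted for phospho-AKT and phospho-ERK, with β-actin as loading control.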

Rap1 [14] = experiment: AYPGKF; format: cell-based; conditions: human platelets, peak shifted from 5 to 15 minutes
PAR4 [15] = experiment: PAR4; format: cell-based, human; conditions: 30 μmol/L ML355, 2 min preincubation, 160 μmol/L AYPGKF, aggregation at 15 min

Sequence of CXCR4 (P61073 whole entry): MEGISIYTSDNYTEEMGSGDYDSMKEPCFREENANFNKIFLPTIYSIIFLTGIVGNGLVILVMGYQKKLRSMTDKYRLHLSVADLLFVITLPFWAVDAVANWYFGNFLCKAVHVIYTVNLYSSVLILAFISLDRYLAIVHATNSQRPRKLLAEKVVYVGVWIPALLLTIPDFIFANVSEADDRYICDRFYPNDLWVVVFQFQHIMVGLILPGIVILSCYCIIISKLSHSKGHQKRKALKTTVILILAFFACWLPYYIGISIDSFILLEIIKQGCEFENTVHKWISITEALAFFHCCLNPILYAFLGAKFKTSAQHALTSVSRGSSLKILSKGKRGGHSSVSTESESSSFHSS

## CCCCC/C=C\C[C@H](O)/C=C/C=C\C/C=C\CCCC(=O)O [12(S)-HETE]
GPR31 [1]; 300 nmol/L 12(S)-HETE with 10 μM forskolin, not observed in Cre-luci controls
  inhibition of AC (adenylyl cyclase) activity: significant inhibition
GPR31 [2]
  Rap1-GTP activation: strongly activated
p38 MAPK phosphorylation; 100 nmol/L 12(S)-HETE, 15 minutes, human platelets
  p38 MAPK phosphorylation activation: rapidly (15 minutes) activated
Human platelets [3]
  activation of platelet aggregation: failed to effectively activate platelet aggregation
GPR31 [4]
  calcium mobilization: low but detectable calcium transients
Human platelets [5]
  calcium flux: negligible

## CCOC(=O)c1cc(C#N)c(N2CCC(C(=O)NS(=O)(=O)Cc3ccccc3)CC2)nc1C [AZD1283, reference compound]
platelet-rich plasma
  clot retraction time vs vehicle: longer clot retraction times
Rap1 [6]
  inhibition of thrombin-induced Rap1 activation: partially suppressed
RASA3
  suppression of thrombin-induced RASA3 appearance in plasma membrane: complete suppression

## CCCCCCCCCCCCCCCC(=O)N[C@@H](CCCNC(=N)N)C(=O)N[C@@H](C)C(=O)N[C@@H](CC(C)C)C(=O)N[C@@H](CCC(N)=O)C(=O)N[C@@H](CCCCN)C(=O)N[C@@H](CCCNC(=N)N)C(=O)N[C@@H](CC(C)C)C(=O)N[C@@H](CCCNC(=N)N)C(=O)N[C@@H](CCC(=O)O)C(=O)N1CCC[C@H]1C(=O)N[C@@H](CCC(=O)O)C(=O)N[C@@H](CCCCN)C(=O)N[C@@H](CCC(N)=O)C(=O)N1CCC[C@H]1C(=O)N[C@@H](CCCCN)C(=O)N[C@@H](CC(C)C)C(=O)N[C@@H](CCC(N)=O)C(=O)N[C@@H](CCCNC(=N)N)C(=O)N[C@@H](C)C(=O)N[C@@H](CCC(N)=O)C(=O)N[C@@H](C)C(N)=O [GPR310] (Palmitoyl-RALQKRLREPEKQPKLQRAQA-NH2; C-terminus assumed)
p38 MAPK phosphorylation; 1 to 3 μM GPR310, human platelets
  inhibition of 12(S)-HETE-induced p38 MAPK phosphorylation: completely attenuated
IL-8 receptor CXCR1/2
  inhibition of calcium flux (CXCR1/2): did not inhibit
CXCR4
  inhibition of calcium flux (CXCR4): did not inhibit
ADP receptors
  inhibition of calcium flux (ADP receptors): did not inhibit
PAR1 [7]
  inhibition of PAR1 calcium flux: minimal inhibition
PAR2
  inhibition of recombinant PAR2 calcium flux: no detected inhibition
PAR1 [8]; 10 μmol/L GPR310, 3 μM SFLLRN, gel-purified human platelets
  inhibition of PAR1-mediated platelet aggregation: significant inhibition
PAR1 [8]; 10 μmol/L GPR310, 10 μmol/L SFLLRN, gel-purified human platelets
  inhibition of PAR1-mediated platelet aggregation: no significant effect
Human platelets [9]
  inhibition of collagen-mediated platelet aggregation: almost completely inhibited
platelet-rich plasma
  clot retraction time vs vehicle: longer clot retraction times
Mouse platelets [10]
  inhibition of ATP release, mouse PRP: inhibited
  inhibition of platelet aggregation, mouse PRP: inhibited
Mouse platelets [11]
  ex vivo antiplatelet effect at high agonist concentration: reversed
Tail bleeding time
  tail bleeding time vs vehicle control: no difference
[12]
  Tmax: 1 h
  level at time molar at 4 h: 3500 nM
  level at time molar at 14 h: 10 nM
PAR4 [13]
  suppression of AYPGKF-mediated Ca2+ response: 80%
pAKT, pERK
  inhibition of thrombin-induced Akt phosphorylation: attenuated
  inhibition of thrombin-mediated ERK activation: inhibited
Rap1 [6]
  inhibition of thrombin-induced Rap1 activation: partially suppressed
Rap1 [14]
  inhibition of AYPGKF-induced Rap1-GTP signal: significantly attenuated
RASA3
  suppression of thrombin-induced RASA3 appearance in plasma membrane: complete suppression

## COc1cccc(CNc2ccc(S(=O)(=O)Nc3nc4ccccc4s3)cc2)c1O [ML355, reference compound]
PAR4 [15]
  inhibition of PAR4-mediated platelet aggregation: inhibition
PAR1 [8]; 30 μmol/L ML355, 3 μmol/L SFLLRN
  inhibition of PAR1-mediated platelet aggregation: considerable inhibition
PAR1 [8]; 30 μmol/L ML355, 10 μmol/L SFLLRN
  inhibition of PAR1-mediated platelet aggregation: but not 10 μmol/L SFLLRN
Human platelets [9]
  inhibition of collagen-mediated platelet aggregation: to a similar extent

## C=C[C@@]1(C)CC(=O)[C@]2(O)[C@@]3(C)[C@@H](O)CCC(C)(C)[C@@H]3[C@H](O)[C@H](OC(C)=O)[C@@]2(C)O1 [forskolin]
GPR31 [1]; CHO-K1 cells expressing GPR31 and Cre-luciferase, 10 μM forskolin
  induction of cAMP-responsive element-luciferase reporter: 10 fold

From paper PMC8108540 (Arteriosclerosis, thrombosis, and vascular biology, 2020)
